Test results taken from ChEMBL document CHEMBL3351343, “Synthesis and biological evaluation of novel sigma-1 receptor antagonists based on pyrimidine scaffold as agents for treating neuropathic pain” (J Med Chem, 2014).

Tests used:
[1] = biological target: Sigma non-opioid intracellular receptor 1 (Cavia porcellus, UniProt Q60492); experiment: Displacement of [3H]-(+)-pentazocine from sigma-1 receptor in Dunkin Hartley guinea pig brain membranes after 180 mins by liquid scintillation counting analysis; parameters: species or system Membrane
Sequence of Sigma non-opioid intracellular receptor 1 (Q60492 whole entry): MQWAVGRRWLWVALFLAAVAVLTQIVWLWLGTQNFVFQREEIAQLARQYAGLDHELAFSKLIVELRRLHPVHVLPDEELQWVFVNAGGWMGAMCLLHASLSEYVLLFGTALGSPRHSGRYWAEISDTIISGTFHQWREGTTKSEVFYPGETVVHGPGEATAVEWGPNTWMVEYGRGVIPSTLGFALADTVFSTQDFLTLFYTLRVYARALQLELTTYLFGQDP

[2] = Displacement of [3H]-DTG from sigma-2 receptor in Dunkin Hartley guinea pig brain membrane after 120 mins by liquid scintillation counting analysis in presence of (+)-SKF10047; parameters: species or system Cavia porcellus
Cavia porcellus = organism: Cavia porcellus; experiment: Selectivity ratio of Ki for Dunkin Hartley guinea pig brain sigma-2 receptor to Ki for Dunkin Hartley guinea pig brain sigma-1 receptor
[3] = Acute toxicity in po dosed Kun Ming mouse after 24 hrs; type: organism-based; conditions: in vivo
Mus musculus [4] = experiment: Antinociceptive activity in Kun Ming mouse pain model assessed as reduction in licking and biting time during phase-1 at 80 mg/kg, ip administered 15 mins prior to formalin challenge relative to vehicle-treated control; type: functional; conditions: route intraperitoneal
How it was run: (§1)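 Kun Ming mice (20 ± 2.0 g), 10–12 per group, given vehicle (30% PEG 400) or drug ip at 10 mL/kg 15 min before intraplantar formalin. Time spent licking or biting the injected paw scored at 0–5 min (phase I) and 15–45 min (phase II). Effect (%) = (LTV − LTD)/LTV × 100.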

Mus musculus [5] = experiment: Antinociceptive activity in Kun Ming mouse pain model assessed as reduction in licking and biting time during phase-2 at 80 mg/kg, ip administered 15 mins prior to formalin challenge relative to vehicle-treated control; type: functional; conditions: route intraperitoneal; how it was run: as §1

Structure (SMILES)	Ki [1] [nM]	Ki [2] [nM]	Ratio Ki (Cavia porcellus)	LD50 at 24 h [3] [mg/kg]	Time (Mus musculus [4]) [s]	Time (Mus musculus [5]) [s]
Cc1ncnc(OCCCN2CCCCC2)c1Cl	187	1100	5.9			
Cc1ccc(-c2nc(C)c(Cl)c(OCCCN3CCCCC3)n2)cc1	1.96	1550		1680		
Cc1cc(OCCN2CCOCC2)nc(-c2ccccc2)n1	> 2000	> 2000				
Cc1cc(OCCCN2CCC(O)CC2)nc(-c2ccccc2)n1	462	1760	3.8			
Cc1cc(OCCCN2CCC(=O)CC2)nc(-c2ccccc2)n1	319	1490	4.7			
Cc1cc(OC/C=C/CN2CCOCC2)nc(-c2ccccc2)n1	116	1450	12.5			
c1ccc(-c2cc(OCCCN3CCCC3)nc(-c3ccccc3)n2)cc1	735	> 2000				
Cc1nc(-c2ccccc2)nc(OCCCN2CCCCC2)c1F	3.75	1360	363			
Cc1cc(OCCCN2CCCN(C)CC2)nc(-c2ccccc2)n1	18.7	1300	69.2			
Cc1cc(OCCCN2CCCC2)nc(-c2ccccc2)n1	13.6	1250	92.1			
c1ccc(-c2nc(OCCCN3CCCC3)cc(C3CC3)n2)cc1	278	> 2000				
Cc1nc(-c2ccc(C(F)(F)F)cc2)nc(OCCCN2CCCCC2)c1Cl	4.42	1780		377		
Cc1nc(-c2ccc(F)c(F)c2)nc(OCCCN2CCCCC2)c1Cl	0.97	943				
Cc1nc(-c2ccccc2)nc(OCCCN2CCCC2)c1F	3.51	1190	340			
Cc1cc(OCCOCCN2CCOCC2)nc(-c2ccccc2)n1	422	1920	4.6			
Cc1nc(C)c(Cl)c(OCCCN2CCCCC2)n1	58.8	1080	18.4			
CCCc1cc(OCCCN2CCCC2)nc(-c2ccccc2)n1	38.9	1400	35.8			
Cc1cc(OCCCN2CC(C)CC(C)C2)nc(-c2ccccc2)n1 (centres undefined)	30.2	1660	55			
Cc1nc(-c2ccc(Cl)c(Cl)c2)nc(OCCCN2CCCCC2)c1Cl	89.8	> 2000				
CC(C)c1cc(OCCCN2CCCCC2)nc(-c2ccccc2)n1	188	1840	9.7			
FC(F)(F)c1cc(OCCCN2CCCCC2)nc(-c2ccccc2)n1	27.6	1330	48			
Cc1cc(OCCCN2CCOCC2)nc(-c2ccccc2)n1	36.3	949	26.1			
Cc1cc(OCCN2CCOCC2)nn1-c1ccc2ccccc2c1					10.65	33.16
CCc1cc(OCCCN2CCCCC2)nc(-c2ccccc2)n1	20.5	1140	55.6			
Cc1cc(OCCCN2CCNCC2)nc(-c2ccccc2)n1	151	1210	8			
CCCc1cc(OCCCN2CCCCC2)nc(-c2ccccc2)n1	34.9	1460	41.7			
CCc1cc(OCCCN2CCCC2)nc(-c2ccccc2)n1	22.4	1430	63.8			
Cc1cc(OCCCN2CCC(C)CC2)nc(-c2ccccc2)n1	16.7	1420	84.7			

Structure (SMILES)	Ki [1] [nM]	Ki [2] [nM]	Ratio Ki (Cavia porcellus)	LD50 at 24 h [3] [mg/kg]	Time (Mus musculus [4]) [s]	Time (Mus musculus [5]) [s]
Cc1nc(-c2ccc3ccccc3c2)nc(OCCCN2CCCCC2)c1Cl	102	> 2000				
CCN(CC)CCCOc1cc(C)nc(-c2ccccc2)n1	47.1	1320	28			
Cc1cc(OCCCN2CCCCC2)nc(-c2ccccc2)n1	11.8	1050	89.1			
Cc1cc(OCCCN2CCN(C(=O)OC(C)(C)C)CC2)nc(-c2ccccc2)n1	> 2000	> 2000				
CCCN(CCC)CCCOc1cc(C)nc(-c2ccccc2)n1	38.8	1070	27.5			
Cc1nc(-c2ccccc2)nc(OCCCN2CCCC2)c1Cl	4.02	1680		> 2000		
Cc1cc(OCCCN2CCN(c3ccccc3)CC2)nc(-c2ccccc2)n1	> 2000	> 2000				
Cc1cc(OCCCCCN2CCOCC2)nc(-c2ccccc2)n1	389	> 2000				
COc1cc(OCCCN2CCCCC2)nc(-c2ccccc2)n1	19.3	892	46.2			
Cc1cc(OCCCN(C)C)nc(-c2ccccc2)n1	82.3	> 2000				
CC(C)c1cc(OCCCN2CCCC2)nc(-c2ccccc2)n1	218	1090	5			
Cc1nc(C2CC2)nc(OCCCN2CCCCC2)c1Cl	39.5	1330	33.6			
Cc1cc(OCCCN2CCN(C)CC2)nc(-c2ccccc2)n1	22.7	1320	58.3			
CCN1CCN(CCCOc2cc(C)nc(-c3ccccc3)n2)CC1	30.6	1180	38.5			
Cc1cc(OCCCN2C(C)(C)CCCC2(C)C)nc(-c2ccccc2)n1	377	> 2000				
COc1cc(OCCCN2CCCC2)nc(-c2ccccc2)n1	19.3	892	46.2			
COc1ccc(-c2nc(C)c(Cl)c(OCCCN3CCCCC3)n2)cc1		1290	332			
Cc1nc(-c2ccccc2)nc(OCCCN2CCCC2)c1C	11.4	1280	112			
c1ccc(-c2nc(OCCCN3CCCCC3)cc(C3CC3)n2)cc1	253	> 2000				
Cc1cc(OCCCCN2CCOCC2)nc(-c2ccccc2)n1	95.2	1070	11.2			
c1ccc(-c2cc(OCCCN3CCCCC3)nc(-c3ccccc3)n2)cc1	966	> 2000				
FC(F)(F)c1cc(OCCCN2CCCC2)nc(-c2ccccc2)n1	27.6	1330	48			
Cc1nc(-c2ccccc2)nc(OCCCN2CCCCC2)c1C	9.51	1220	128			
Cc1cc(OCCCCCCN2CCOCC2)nc(-c2ccccc2)n1	> 2000	> 2000				
Cc1cc(OCC(O)CN2CCOCC2)nc(-c2ccccc2)n1 (centres undefined)	486	1640	3.4			
Cc1nc(-c2ccccc2)nc(OCCCN2CCCCC2)c1Cl	2.33	1650		440		
Cc1nc(-c2ccc(F)cc2)nc(OCCCN2CCCCC2)c1Cl	1.14	1330		884		
